Data taken from PubChem BioAssay.
Active and inactive are the calls of the source.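 The calls were made as follows, unless noted: active = viability at or below 30% in both replicate assays; inconclusive = viability at or below 30% in just one of the two assays; inactive = the rest.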

Tests used:
[1] = reduced viability of SK-BR-3 breast cancer cells – cell-based, 24 h, human, pilot screen (AID 572;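 active = viability at or below 10% of carrier control in both of two separate runs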;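 also: compound exposure lasted between 18 and 24 h rather than exactly 24 h; 100% = carrier-treated control wells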); details: SK-BR-3 viability, CellTiter-Glo luminescence, at 10 µM, stronger effect = lower value
[2] = HUVEC growth inhibition – cell-based, human, primary screen (AID 575); details: HUVEC proliferation, CellTiter-Glo luminescence, 72 h; at 10 µM; stronger effect = lower value;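 also: 100% = median of untreated cell wells with 0.1% DMSO on each plate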
In short: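 Test system: primary human umbilical vein endothelial cells. Quantity: 1250 cells/well. Compound: single 10 µM dose, 0.1% DMSO, from 5x medium stock. Timing: 72 h treatment at 37 °C. Detection: ATP-based CellTiter-Glo luminescent read. Benchmarks: vehicle and MePR control wells. Format: 384-well plates coated with collagen.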

[3] = H69AR cell proliferation blockers – human, duplicate replicates, primary screen (AID 580;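 active = viability at or under a set limit in both replicates, limit being median viability minus 3 SD, cut at about 48% in these data, passing the limit was not always enough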;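 also: 100% = mean luminescence of untreated wells and 0% = no signal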); details: H69AR lung tumor cells viability, ATP luminescence, 72 h; at 10 µM; stronger effect = lower value
[4] = MRP1 drug-resistance reversers in H69AR cells – cell-based, doxorubicin co-treatment, pilot screen (AID 601;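 active = viability loss from added drug above about 55%, and viability with drug at most 40%, in both replicates, limit read from the data, passing the limit was not always enough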); details: CellTiter-Glo, 72 h, at 10 µM; for differential viability (reversal): stronger effect = higher value
[5] = yeast transport mutant growth inhibition pilot in 384-well plates, post-Golgi transport modulator project (AID 636; in the data active = inhibition above about 31%); details: absorbance 615 nm, about 18 h, stronger effect = higher value
[6] = growth suppression of yeast trafficking mutant, preliminary HTS, modulators of trafficking downstream of Golgi apparatus project, 1536-format plate, OD 615 nm (AID 637; in the data active = inhibition above about 30%); details: yeast transport mutant growth, absorbance 615 nm, 18 h; stronger effect = higher value
[7] = H69AR cells + 2 uM doxorubicin, measured here: viability with 2 uM doxorubicin, stronger effect = lower value
[8] = H69AR cells, compound alone cytotoxicity

SMILES	viability [1]	viability [2]	viability [3]	differential viability (reversal) ([4]; H69AR cells + 2 uM doxorubicin)	viability [4, 7] [%]	viability [4, 8] [%]	inhibition [5]	inhibition [6]
O=C(NC1=NCCS1)c1ccc2c(c1)C(=O)N(Cc1ccco1)C2=O	85% (inactive)	94% (inactive)	93.6% (inactive)	1.83% (inactive)	91.8	93.6	-7.26% (inactive)	4.73% (inactive)
COc1cc(C(=O)N(C)c2nnc(-c3cccnc3)s2)cc(OC)c1OC	123% (inactive)	89.6% (inactive)	82.7% (inactive)	-8.95% (inactive)	91.6	82.7	-2.05% (inactive)	17.4% (inactive)
Cc1ccc2[nH]c(=O)c(-c3noc(-c4ccncc4)n3)cc2c1	104% (inactive)	113% (inactive)	98.7% (inactive)	4.67% (inactive)	94	98.7	-8.11% (inactive)	6.18% (inactive)
O=C(CSc1nc2ccccc2[nH]1)c1ccc2c(c1)OCO2	79% (inactive)	99.8% (inactive)	107% (inactive)	22.7% (inactive)	83.8	107	-0.68% (inactive)	-5.16% (inactive)
COCCn1nnnc1SCC(=O)N1CCCCC1	63% (inactive)	102% (inactive)	99.4% (inactive)	1.98% (inactive)	97.4	99.4	-5.34% (inactive)	4.18% (inactive)
COc1ccc(/C(O)=C2\C(=O)C(=O)N(c3cc(C)on3)C2c2ccccc2OC)cc1 (stereo unspecified)	105% (inactive)	101% (inactive)	78.5% (inactive)	-6.79% (inactive)	85.3	78.5	-8.27% (inactive)	-5.09% (inactive)
O=C(Nc1sccc1C(=O)NCc1ccco1)c1cccnc1	90% (inactive)	96.8% (inactive)	79.6% (inactive)	-4.98% (inactive)	84.5	79.6	-0.55% (inactive)	2.55% (inactive)
CC(=O)OCC(=O)[C@H]1CC[C@H]2[C@@H]3CCC4=CC(=O)CC[C@]4(C)[C@H]3CC[C@]12C	86% (inactive)	39.2% (inactive)	102% (inactive)	-0.2% (inactive)	102	102	-0.91% (inactive)	-3.5% (inactive)
CCn1c(SCC(=O)C(C)(C)C)nnc1-c1cnccn1	81% (inactive)	107% (inactive)	105% (inactive)	15.9% (inactive)	89.2	105	-3.7% (inactive)	-9.35% (inactive)
Cc1cc(-c2ccccc2)nnc1NCCN1CCOCC1	98% (inactive)	85.7% (inactive)	89.7% (inactive)	-2.49% (inactive)	92.1	89.7	1.69% (inactive)	-3.17% (inactive)
O=c1[nH]c(NCc2ccccc2)nc2c1CCCC2	87% (inactive)	115% (inactive)	104% (inactive)	7.85% (inactive)	96.5	104	-4.19% (inactive)	-10% (inactive)
CN1CCN(C(=O)c2ccc3c(=O)n(CCc4ccccc4)c(=S)[nH]c3c2)CC1	102% (inactive)	66.2% (inactive)	81.6% (inactive)	25.3% (inactive)	56.3	81.6	-1.95% (inactive)	-2.46% (inactive)
CC1(C)S[C@@H]2[C@H](NC(=O)[C@H](C(=O)O)c3ccsc3)C(=O)N2[C@H]1C(=O)O	105% (inactive)	91.5% (inactive)	102% (inactive)	2.32% (inactive)	99.3	102	-0.26% (inactive)	-0.17% (inactive)
CCC(=O)Nc1ccc(NC(=O)c2ccccn2)cn1	87% (inactive)	103% (inactive)	98.2% (inactive)	13.6% (inactive)	84.6	98.2	-5.47% (inactive)	-8% (inactive)
CC(=O)Nc1ccc(S(=O)(=O)CCC#N)cc1	109% (inactive)	89.4% (inactive)	91.7% (inactive)	-6.28% (inactive)	98	91.7	-1.17% (inactive)	5.41% (inactive)
CC(C)N(C(=O)N1CCC(c2nc(-c3ccncc3)no2)CC1)C(C)C	79% (inactive)	105% (inactive)	102% (inactive)	-3.66% (inactive)	106	102	-4.86% (inactive)	-5.64% (inactive)
Cc1cnc(NC(=O)C2=C(O)c3ccccc3S(=O)(=O)N2C)s1	102% (inactive)	84% (inactive)	89.9% (inactive)	0.62% (inactive)	89.3	89.9	3.51% (inactive)	-2.83% (inactive)
CCOc1ccccc1N1CC(O)=C(c2nc3ccccc3s2)C1=N	97% (inactive)	49.4% (inactive)	14.5% (active)	-45.7% (inactive)	60.2	14.5	1.47% (inactive)	2.36% (inactive)
COC(=O)c1ccc(COc2ccc(C3C4=C(CCCC4=O)Nc4onc(C)c43)cc2)cc1 (stereo unspecified)	104% (inactive)	82.3% (inactive)	94.7% (inactive)	2.04% (inactive)	92.7	94.7	-5.19% (inactive)	-3.93% (inactive)

SMILES	viability [1]	viability [2]	viability [3]	differential viability (reversal) ([4]; H69AR cells + 2 uM doxorubicin)	viability [4, 7] [%]	viability [4, 8] [%]	inhibition [5]	inhibition [6]
O=C(NCc1ccco1)c1cccc(S(=O)(=O)N2CCCCC2)c1	110% (inactive)	99.3% (inactive)	90.9% (inactive)	-5.04% (inactive)	96	90.9	4.66% (inactive)	8.73% (inactive)
O=C(c1ccco1)N1CCN(CCCCN2C(=O)c3ccccc3C2=O)CC1	102% (inactive)	90.5% (inactive)	79.9% (inactive)	-12.3% (inactive)	92.2	79.9	-1.04% (inactive)	0.32% (inactive)
CN(C)C(CNC(=O)Nc1cccc(Cl)c1)c1cccnc1 (stereo unspecified)	77% (inactive)	96.6% (inactive)	90.6% (inactive)	8.96% (inactive)	81.7	90.6	-3.42% (inactive)	2.18% (inactive)
COc1ccc(Cn2nnnc2C(c2ccccn2)N2CCN(c3cc(Cl)ccc3C)CC2)cc1 (stereo unspecified)	101% (inactive)	73.1% (inactive)	77.3% (inactive)	-7.71% (inactive)	85	77.3	-2.43% (inactive)	31.6% (active)
O=C(O)CCc1ccc(-c2cccs2)n1NC(=O)c1ccccc1Br	96% (inactive)	104% (inactive)	106% (inactive)	16% (inactive)	89.5	106	-6.71% (inactive)	4.36% (inactive)
c1ccc(OCCCn2nnc(-c3ccncc3)n2)cc1	109% (inactive)	108% (inactive)	95.8% (inactive)	-1.02% (inactive)	96.8	95.8	-5.21% (inactive)	4.73% (inactive)
COc1ccc(NC(=O)CSc2nc(C)cc(C(F)(F)F)n2)cc1	91% (inactive)	103% (inactive)	87.4% (inactive)	3.33% (inactive)	84.1	87.4	-6.44% (inactive)	-4.91% (inactive)
O=C(NCc1cccs1)C1CC(=O)N(C2CCCC2)C1 (stereo unspecified)	87% (inactive)	91.1% (inactive)	94.4% (inactive)	7.15% (inactive)	87.3	94.4	2.6% (inactive)	8.03% (inactive)
O=C(O)CSc1ncn[nH]1	87% (inactive)	102% (inactive)	109% (inactive)	0.37% (inactive)	108	109	-6.58% (inactive)	6.73% (inactive)
CC(C)OC(=O)CSc1nnc(-c2cccnc2)n1Cc1ccccc1	86% (inactive)	105% (inactive)	89.9% (inactive)	9.68% (inactive)	80.2	89.9	-5.81% (inactive)	0.18% (inactive)
COc1cccc(N2CCN(CC(=O)c3c[nH]c4ccc(OC)cc34)CC2C)c1 (stereo unspecified)	104% (inactive)	83.9% (inactive)	70.4% (inactive)	-11.7% (inactive)	82.1	70.4	-5.33% (inactive)	-1.45% (inactive)
O=C(CCCOc1ccccc1)N1CCN(c2ccccn2)CC1	99% (inactive)	97.7% (inactive)	104% (inactive)	5.88% (inactive)	97.8	104	-0.39% (inactive)	-5.74% (inactive)
O=C(CN1CCN(c2ccc(F)cc2)CC1)OCc1ccccc1	95% (inactive)	105% (inactive)	92.6% (inactive)	7.9% (inactive)	84.7	92.6	-4.4% (inactive)	3.64% (inactive)
Cc1ccc(S(=O)(=O)N2CCN(c3nc(C(C)C)c4c(c3C#N)CC(C)(C)OC4)CC2)cc1	65% (inactive)	111% (inactive)	79.6% (inactive)	9.54% (inactive)	70	79.6	-1.22% (inactive)	-3.09% (inactive)
CNC(=O)CSc1nc2c(c(=O)n(C)c(=O)n2C)n1Cc1ccc(C)cc1	100% (inactive)	92.4% (inactive)	96.2% (inactive)	16.2% (inactive)	79.9	96.2	-2% (inactive)	-7.45% (inactive)
CCOC(=O)CNC(=O)CSc1nnnn1-c1cc(C)ccc1C	105% (inactive)	105% (inactive)	110% (inactive)	12.1% (inactive)	98.1	110	-2.08% (inactive)	-1.48% (inactive)
CSc1nnc(-c2cnccn2)n1Cc1ccccc1	96% (inactive)	92.5% (inactive)	102% (inactive)	6.43% (inactive)	95.7	102	-2.88% (inactive)	0.73% (inactive)
COc1ccc(OC)c(NS(=O)(=O)Cc2ccccc2)c1	63% (inactive)	102% (inactive)	97.5% (inactive)	-14.4% (inactive)	112	97.5	-7.81% (inactive)	1.64% (inactive)
